# Compound activity (PubChem BioAssay)
# ABCG2 inh – human ABCG2 inhibition, ABCB1 as counter-screen; IgMXP3 cells, JC-1 efflux, flow cytometry; inhibition, % at 6.6 µM; 0.1% of 190,000 active; AID 1325;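 active means inhibition above 80%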;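 further: 0% = DMSO and 100% = nicardipine control wells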
#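 material = IgMXP3 (ABCG2) plus far-red-tagged CCRF-Adr (ABCB1) cells | amount = 3 million cells/mL, equal mix of both lines | also added = JC-1 transporter substrate | dosing = one concentration, 6.6 µM final | schedule = 10 min at 25 °C | measured by = flow cytometric JC-1 green MFI at 530 nm | read-out basis = percent efflux inhibition, scaled nicardipine 100% to DMSO 0%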
# PHOSPHO1 block – PHOSPHO1 (human) inhibition | 1.1% of 290,000 active | inhibition, % at 13.3 µM | recombinant PHOSPHO1, absorbance phosphatase assay | Q8TCT1; in the data active means inhibition above about 60%
# ABCB1 block – inhibitors of human ABCB1 transporter, ABCG2 counter-screen | inhibition, % at 6.6 µM | 0.067% of 190,000 active | CCRF-Adr cells, JC-1 efflux, flow cytometry | P08183; in the data active means inhibition above about 40%;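 further: 0% = vehicle and 100% = reference inhibitor; higher value means more JC-1 retained so stronger ABCB1 efflux block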
# HSV replic up – increases HSV replication in cells. 0.005% of 220,000 active. AID 1956. maximum fold increase. HSV replication augmentation in cells, fold increase; in the data active means maximum fold increase above about 1.5; tested in PC3 cells
# PKD1 inh – PKD1 (human) kinase inhibition. inhibition, % (no concentration beside the values). 0.056% of 200,000 active. AID 797. PKD1 kinase fluorescence polarization assay; in the data active means inhibition above about 50%
# p47phox inh – blocks human p47phox regulatory protein of NADPH oxidases; P14598; p47phox/p22phox peptide binding, fluorescence polarization, 2 h; inhibition, % at 24.7 µM; 0.53% of 220,000 active; AID 1274;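 active means inhibition above about 30%, limit read from the data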;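 further: 0% = p47phox with labelled peptide and 100% = labelled peptide alone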
# Target sequence (P14598 whole entry, looked up): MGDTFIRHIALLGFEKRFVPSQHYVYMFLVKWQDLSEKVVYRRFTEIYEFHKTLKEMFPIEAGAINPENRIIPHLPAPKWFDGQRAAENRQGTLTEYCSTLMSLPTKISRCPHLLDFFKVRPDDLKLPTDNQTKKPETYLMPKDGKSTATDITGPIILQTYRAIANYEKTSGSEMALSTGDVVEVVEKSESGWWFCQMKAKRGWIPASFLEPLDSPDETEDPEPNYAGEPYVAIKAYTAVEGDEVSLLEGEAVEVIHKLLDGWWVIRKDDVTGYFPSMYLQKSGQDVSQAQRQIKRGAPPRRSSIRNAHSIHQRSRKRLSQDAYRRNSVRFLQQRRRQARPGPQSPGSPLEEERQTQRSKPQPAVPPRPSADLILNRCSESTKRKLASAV
# * = called active by the depositor; i = inactive; . = no result shown. Most compounds without a hit are left out; they make up all but 1.6% or so of the library.
SMILES,ABCG2 inh,PHOSPHO1 block,ABCB1 block,HSV replic up,PKD1 inh,p47phox inh
CCCCn1c(N2CCC(Cc3ccccc3)CC2)nc2c1c(=O)[nH]c(=O)n2C,32,10,2,i,1,-14
CCSc1cnn(-c2ccccc2)c(=O)c1SCC,5,4,2,.,-5,-7
C=CCn1c(=O)/c(=C/c2ccc(C)o2)s/c1=C(/C#N)C(=O)c1ccccc1,-7,83*,0,i,-3,-29
CC1CCN(S(=O)(=O)c2ccc(C(=O)Nc3nnc(-c4ccccn4)o3)cc2)CC1,1,71*,-1,i,0,-4
COc1ccc(N2CSC3=C(C#N)C(c4cccs4)CC(=O)N3C2)cc1 (stereo not drawn),-1,89*,0,i,3,-11
COc1cccc(NC(=S)NNC(=O)c2c([N+](=O)[O-])c(C)nn2C)c1,5,82*,0,i,5,-8
COc1ccc(OC)c(NC(=O)CN(C)S(=O)(=O)c2ccc(Cl)cc2)c1,26,30,1,i,0,-2
Cc1nnc(SCC(=O)O)s1,0,37,0,i,-1,-9
CC1=C(C(=O)Nc2ccc(C(=O)NCCCN3CCCCC3)cc2)SCCO1,.,37,.,.,.,.
Cc1cccc(C)c1OCc1nnc(NC(=O)CSc2ccc(Cl)cc2)s1,5,-18,0,i,-10,-11
COc1cccc(Nc2nnc(SCC(=O)Nc3sccc3C(N)=O)s2)c1,-1,62*,0,i,-2,-35
O=C(CSc1nccn1-c1ccc(F)cc1)NCc1ccc2c(c1)OCO2,.,65*,.,i,-2,-2
Cc1ccc(C(C)C)c(OCCN(C)C)c1,-2,17,0,i,1,0
CC(C)N(C)CCOC(=O)/C=C/c1ccccc1,0,-8,0,i,-12,38*
COc1ccccc1-c1nnc2n1N=C(C)CS2,1,74*,0,i,3,-2
CCOC(=O)Cc1c(C)nc(SC)[nH]c1=O,2,28,1,i,-9,-9
N#Cc1cccc(N=c2ssnc2Cl)c1,-3,-86,-1,i,-6,23
O=C(COC(=O)c1ccc2c(c1)C(=O)N(Cc1ccncc1)C2=O)Nc1cccc2ccccc12,8,35,1,i,5,9
NS(=O)(=O)c1ccc(NC(=O)C2C3C=CC(C3)C2C(=O)O)cc1 (stereo not drawn),0,60*,0,i,-6,-11
O=S1(=O)N=C(Nc2ccc(N3CCOCC3)cc2)c2ccccc21,13,-42,0,i,2,-11
CC(C)CCN(C(=O)Cc1ccc(Cl)c(Cl)c1)c1c(N)n(Cc2ccccc2)c(=O)[nH]c1=O,4,28,0,i,12,-7
CCN1CCN(Cc2ccc(NC(=O)c3cc(NC(=O)c4cc(-c5ccc(OC)cc5)n[nH]4)cc(OC)c3)cc2C(F)(F)F)CC1,.,16,.,i,.,38*
COc1cccc2cc(/C(=N/O)c3ccccc3)oc12,2,32,0,i,6,-10
CCCCCCOC(=O)Sc1nc2ccccc2o1,1,86*,0,i,0,4
O=C(NCc1ccccc1)C1CCN(c2nc(-c3ccccc3)nc3c2CCC3)CC1,.,56,.,.,.,.
SMILES,ABCG2 inh,PHOSPHO1 block,ABCB1 block,HSV replic up,PKD1 inh,p47phox inh
COc1ccc2[nH]c3c(=O)n(CCCCC(=O)N4CCC(C(N)=O)CC4)c(=S)[nH]c3c2c1,-1,104*,0,i,18,8
Nc1ncnc2c1ncn2[C@@H]1O[C@H](CO)C[C@@H]1O,1,-132,.,i,.,-12
COc1ccc2c(C)cc(SCC(=O)Nc3nsc(-c4ccc(C)cc4)n3)nc2c1,6,-6,1,.,-3,-3
Fc1ccc(CSc2nncn2NCc2ccc3c(c2)OCO3)cc1,15,-8,0,.,-6,103*
CCOC(=O)c1[nH]cc(-c2ccccc2)c1N1CCOCC1,3,80*,1,i,0,-4
CN=C1NN=C(c2cc(C)n(-c3ccc(Cl)cc3)c2C)CS1,3,2,1,i,-3,2
Cc1cccc(-c2cccc(NC(=O)C3CCCN(Cc4cccnc4)C3)c2)c1 (stereo not drawn),.,61*,.,.,.,.
O=C(O)c1ccc(-n2c(-c3cc(C4CC4)[nH]n3)n[nH]c2=S)cc1,.,63*,.,i,.,4
CCCN(c1ccccc1F)S(=O)(=O)c1c[nH]c(C(=O)OC)c1,.,70*,.,.,.,.
